# Results as given in ChEMBL document CHEMBL4043282, “Discovery of the First Potent, Selective, and Orally Bioavailable Signal Peptide Peptidase-Like 2a (SPPL2a) Inhibitor Displaying Pronounced Immunomodulatory Effects In Vivo” (J Med Chem, 2018).
# The source made the active and inactive calls. No cut-off for these calls is given here.
# What was measured:
# [1] = Total plasma concentration in mouse at 3 mg/kg administered via oral gavage measured after 16 hrs post dose by LC/MS/MS analysis; type: ADME, organism-based
# How it was run: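 Mice dosed by oral gavage in 0.5% MC:0.5% Tween or PEG:D5W 3:1. 50 μL blood taken retro-orbitally into LiHep tubes; in chronically dosed animals the trough sample came before the morning dose. Kept on ice, plasma separated by centrifugation at 2823g, 5 min, stored at −20 °C until analysis.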
# [2] = test system: Rattus norvegicus; experiment: Dose normalized Cmax in Wistar rat at 10 mg/kg, po bid measured up to 1 hr by LC/MS/MS analysis; type: ADME, organism-based, Wister; conditions: in vivo
# [3] = target: T1, Signal peptide peptidase-like 2A (Mus musculus, UniProt Q9JJF9); experiment: Inhibition of mouse SPPL2a expressed in human U2OS cells using EGFP-labeled TNFalpha (1 to 77 residues) NLS as substrate after 24 hrs by Hoechst staining based high content imaging assay; type: cell-based
# T1 sequence (Q9JJF9 whole entry): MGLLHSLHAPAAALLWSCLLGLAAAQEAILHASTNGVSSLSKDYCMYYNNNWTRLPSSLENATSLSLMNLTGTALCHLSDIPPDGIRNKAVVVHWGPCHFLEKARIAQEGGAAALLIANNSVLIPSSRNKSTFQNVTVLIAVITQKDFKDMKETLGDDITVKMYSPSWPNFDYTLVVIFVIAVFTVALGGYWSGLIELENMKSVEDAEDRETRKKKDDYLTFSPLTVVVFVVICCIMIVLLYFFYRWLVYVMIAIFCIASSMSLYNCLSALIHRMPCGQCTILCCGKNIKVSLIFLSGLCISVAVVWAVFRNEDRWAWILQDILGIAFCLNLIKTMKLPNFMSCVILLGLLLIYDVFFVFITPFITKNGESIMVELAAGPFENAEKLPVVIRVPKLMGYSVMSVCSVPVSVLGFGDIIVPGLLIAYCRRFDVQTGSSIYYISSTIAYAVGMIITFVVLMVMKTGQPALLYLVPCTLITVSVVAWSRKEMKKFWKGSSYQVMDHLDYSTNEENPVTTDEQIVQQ
# How it was run: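 Stable U-2 OS lines expressing human SPPL2a, SPPL2b or SPP constitutively (mouse SPPL2a line analogous, mouse TNFα(aa1-77)-NTF-EGFP-NLS) with doxycycline-inducible EGFP substrate. 3000 cells/well, 3−4 h, then 11-point inhibitor 100 μM to 1 nM, 0.9% DMSO, 5 μg/mL doxycycline, 24 h 37 °C. PFA fixed, Hoechst nuclei; nuclear minus cytoplasmic EGFP intensity; inhibition vs 0.5 μM reference and DMSO; IC50 by nonlinear regression.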
# [4] = test system: Plasma; experiment: Cmin in mouse plasma at 3 mg/kg, po bid administered at 8 and 16 hrs dosing interval between first and second dose respectively for 11 days measured predose on day 12 by LC/MS/MS analysis; type: ADME, organism-based; conditions: in vivo, read-out: Cmin
# How it was run: (§1)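 Mice gavaged bid in 0.5% MC:0.5% Tween or PEG:D5W 3:1; trough sample taken before the morning dose; 50 μL retro-orbital blood into LiHep tubes, kept on ice, plasma separated at 2823g for 5 min, stored at −20 °C until analysis.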
# [5] = test system: Mus musculus; experiment: Immunomodulatory activity in mouse assessed as reduction in marginal zone B cells in splenocyte at 3 to 30 mg/kg administered via oral gavage bid at 8 and 16 hrs dosing interval between first and second dose respectively for 11 days measured 16 hrs post last dose on day 12 by flow cytometry; type: functional, organism-based
# How it was run: (§2)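 Mice gavaged with compound in 0.5% MC:0.5% Tween or PEG:D5W 3:1. Spleens dissociated in GentleMACS, filtered at 40 μm, ACK red-cell lysis, counted; 1 × 10^6 splenocytes stained 30 min on ice in HBSS/2% FBS/5 mM EDTA with antimouse panels for B-cell subsets (B220, CD21, CD23, IgM, IgD) or dendritic cells (PDCA1, CD11c, MHCII, lineage markers); analyzed on Fortessa flow cytometer.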
# [6] = Total concentration in Lewis rat blood at 3 mg/kg, po bid after 24 hrs by LC/MS/MS analysis; type: ADME, organism-based; conditions: read-out: Drug uptake
# [7] = test system: Mus musculus; experiment: Immunomodulatory activity in mouse assessed as reduction in transition T2 B cells in splenocyte at 3 to 30 mg/kg administered via oral gavage bid at 8 and 16 hrs dosing interval between first and second dose respectively for 11 days measured 16 hrs post last dose on day 12 by flow cytometry; type: functional, organism-based; how it was run: as §2
# [8] = test system: Plasma; experiment: Cmin in mouse plasma at 30 mg/kg, po bid administered at 8 and 16 hrs dosing interval between first and second dose respectively for 11 days measured predose on day 12 by LC/MS/MS analysis; type: ADME, organism-based; conditions: in vivo, read-out: Cmin; how it was run: as §1
# [9] = Total concentration in Lewis rat blood at 1 mg/kg, po bid after 24 hrs by LC/MS/MS analysis; type: ADME, organism-based; conditions: read-out: Drug uptake
# [10] = Drug uptake in Lewis rat spleen at 3 mg/kg, po bid after 24 hrs by LC/MS/MS analysis; type: ADME, organism-based; conditions: read-out: Drug uptake
# [11] = test system: Rattus norvegicus; experiment: Dose normalized AUC in Wistar rat at 10 mg/kg, po bid by LC/MS/MS analysis; type: ADME, organism-based; conditions: in vivo
# [12] = test system: Mus musculus; experiment: In vivo inhibition of SPPL2a in mouse assessed as increase in CD74/p8 accumulation in splenocytes at 10 to 100 mg/kg, po administered as single dose measured after 4 hrs by Western blot method; type: functional, organism-based
# [13] = Stability in rat liver microsomes at […] preincubated for 3 mins followed by NADPH addition measured after 1 hr in presence of GSH and [13C2-15N-glycine]-GSH by HPLC/MS method; type: ADME, microsome; conditions: read-out: Stability
# [14] = Equilibrium solubility of the compound at pH 6.8 after 24 hrs by saturation shake flask based UV-HPLC method; type: physicochemical; conditions: buffer
# [15] = Selectivity ratio of IC50 for human gamma-secretase expressed in HEK293 cells to IC50 for human SPPL2a expressed in HEK293 cells
# How it was run: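 HEK293 transiently transfected: SPPL2a arm with human SPPL2a, VP16-TNFα(aa1-76)-NTF and Gal4-luciferase; γ-secretase arm with human Notch1-VP16-Gal4 plus reporter (endogenous γ-secretase). Compound added 3 h after plating, 10 μM–0.3 nM final, triplicate, 24 h at 37 °C; luminescence read. IC50 from concentration vs normalised luminescence; ratio of the two IC50s.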
# [16] = Drug uptake in mouse spleen at 100 mg/kg, po administered as single dose after 4 hrs by LC/MS/MS analysis; type: ADME, organism-based; conditions: read-out: Drug uptake
# [17] = Total plasma concentration in mouse at 100 mg/kg, po administered as single dose after 4 hrs by LC/MS/MS analysis; type: ADME, organism-based
# [18] = target: T2, Signal peptide peptidase-like 2A (Mus musculus) (UniProt Q9JJF9); experiment: Reversible inhibition of SPPL2a in mouse A20 cells assessed as increase in CD74/p8 accumulation at 2 uM preincubated for 16 hrs followed by compound wash out measured up to 2 hrs by Western blot method; type: cell-based
# T2 sequence (whole entry): T1 sequence (Q9JJF9 whole entry)
# [19] = Total plasma concentration in mouse at 30 mg/kg, po administered as single dose after 4 hrs by LC/MS/MS analysis; type: ADME, organism-based
concentration at 16 h [1] [nM],Cmax/dose [2] [nM],IC50 [3] [nM],concentration [4] [nM],concentration at 24 h [6] [nM],concentration [8] [nM],concentration at 24 h [9] [nM],concentration at 24 h [10] [nM],AUC/dose [11] [nM·h],remaining at 1 h [13] [%],solubility thermodynamic at 24 h [14] [µM],concentration at 4 h [16] [nM],concentration at 4 h [17] [nM],inhibition [18],concentration at 4 h [19] [nM],SMILES,Activity [5],Activity [7],Activity [12],Ratio IC50 [15]
0.8,805,180,16,231,1100,49,860,8787,–,–,–,–,–,–,Cc1ncc(F)cc1NC(=O)C[C@H](C(=O)N[C@@H]1C(=O)N2CC3(CC3)CN2C(=O)c2ccccc21)C1CC1,Active,Active,–,–
–,–,–,–,–,–,–,–,–,93.2,263,1440,2090,Active,500,Cc1ccccc1NC(=O)C[C@@H](C)C(=O)N[C@@H]1C(=O)N2CCCN2Cc2ccccc21,–,–,Active,52
